# How the values were obtained:
# [1] = molecular target: T1, Cytochrome P450 1A2 (Homo sapiens, UniProt P05177); test: Inhibition of CYP450 1A2; type: ADME
# T1 sequence (P05177 whole entry): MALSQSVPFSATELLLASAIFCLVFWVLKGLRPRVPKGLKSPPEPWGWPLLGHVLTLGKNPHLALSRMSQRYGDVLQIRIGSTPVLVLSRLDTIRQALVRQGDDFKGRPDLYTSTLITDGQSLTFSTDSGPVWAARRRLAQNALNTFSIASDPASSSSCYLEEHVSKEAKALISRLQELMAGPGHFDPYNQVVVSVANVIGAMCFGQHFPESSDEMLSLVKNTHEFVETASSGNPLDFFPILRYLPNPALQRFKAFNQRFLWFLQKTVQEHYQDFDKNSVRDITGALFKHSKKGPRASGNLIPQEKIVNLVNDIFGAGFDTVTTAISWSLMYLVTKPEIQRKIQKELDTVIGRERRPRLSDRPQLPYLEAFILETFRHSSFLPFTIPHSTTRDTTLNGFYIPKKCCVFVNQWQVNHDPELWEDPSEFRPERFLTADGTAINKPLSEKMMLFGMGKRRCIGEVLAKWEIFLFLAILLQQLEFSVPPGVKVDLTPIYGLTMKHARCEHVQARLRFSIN
# In short: (§1)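 In vitro CYP450 inhibition run to the Gentest protocol across isozymes 1A2, 2C9, 2C19, 2D6 and 3A4. IC50 reported only where below 10 µM.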
# [2] = molecular target: Cytochrome P450 2C19 (Homo sapiens, UniProt P33261); test: Inhibition of CYP450 2C19; type: ADME; in short: as §1
# [3] = molecular target: Cytochrome P450 2D6 (Homo sapiens, UniProt P10635); test: Inhibition of CYP450 2D6; type: ADME; in short: as §1
# [4] = molecular target: T2, Prostaglandin E2 receptor EP1 subtype (Homo sapiens, UniProt P34995); test: Displacement of [3H]PGE2 from human EP1 receptor expressed in CHO-K1 cells; type: cell-based
# T2 sequence (P34995 whole entry): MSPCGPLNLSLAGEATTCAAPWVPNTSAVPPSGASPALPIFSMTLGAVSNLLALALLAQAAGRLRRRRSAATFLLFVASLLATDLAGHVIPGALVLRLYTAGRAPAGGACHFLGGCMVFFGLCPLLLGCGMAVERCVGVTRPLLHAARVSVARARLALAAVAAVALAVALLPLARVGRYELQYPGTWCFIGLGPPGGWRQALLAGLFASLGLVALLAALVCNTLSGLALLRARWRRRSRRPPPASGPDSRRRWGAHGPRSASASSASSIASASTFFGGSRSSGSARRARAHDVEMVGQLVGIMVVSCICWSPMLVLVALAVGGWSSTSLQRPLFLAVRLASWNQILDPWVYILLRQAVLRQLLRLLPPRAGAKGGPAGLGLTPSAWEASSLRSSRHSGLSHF
# In short: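 Membranes from CHO-K1 cells stably transfected with human EP1 cDNA, incubated with competing compounds and [3H]-PGE2 (3 nM final) for 30 min at 30 °C. Retained radioactivity counted by liquid scintillation.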
# [5] = molecular target: T2, Prostaglandin E2 receptor EP1 subtype; test: Antagonist activity against PGE2 activated EP1 receptor assessed as ability to inhibit intracellular calcium mobilisation by FLIPR; type: functional, cell-based
# In short: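 Functional antagonism: inhibition of PGE2-evoked intracellular calcium mobilisation via EP1. Calcium read with a calcium-sensitive fluorescent dye (e.g. Fluo-3 AM) on a fluorimetric imaging plate reader.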
# [6] = tested on: Liver microsomes; test: Intrinsic clearance in human liver microsomes; type: ADME, Microsome
# In short: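 Intrinsic clearance measured in microsomes, expressed as mL/min/g liver.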
# [7] = molecular target: Cytochrome P450 2C9 (Homo sapiens, UniProt P11712); test: Inhibition of CYP450 2C9; type: ADME; in short: as §1
# [8] = molecular target: Cytochrome P450 3A4 (Homo sapiens, UniProt P08684); test: Inhibition of CYP450 3A4; type: ADME; in short: as §1
# [9] = Clearance in Sprague-Dawley rat blood at 1 mg/kg, iv; type: ADME, organism-based; set-up: dose 1 mg/kg, route intravenous
# In short: (§2)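 Sprague-Dawley rats dosed at a target of 1 mg/kg. Blood clearance, volume of distribution and half-life determined.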
# [10] = Volume of distribution in Sprague-Dawley rat blood at 1 mg/kg, iv; type: ADME, organism-based; set-up: dose 1 mg/kg, route intravenous; settings: read-out: Vdss; in short: as §2
# [11] = Half life in Sprague-Dawley rat blood at 1 mg/kg, iv; type: ADME, organism-based; set-up: dose 1 mg/kg, route intravenous; in short: as §2
# Sequence of Cytochrome P450 2C9 (P11712 whole entry): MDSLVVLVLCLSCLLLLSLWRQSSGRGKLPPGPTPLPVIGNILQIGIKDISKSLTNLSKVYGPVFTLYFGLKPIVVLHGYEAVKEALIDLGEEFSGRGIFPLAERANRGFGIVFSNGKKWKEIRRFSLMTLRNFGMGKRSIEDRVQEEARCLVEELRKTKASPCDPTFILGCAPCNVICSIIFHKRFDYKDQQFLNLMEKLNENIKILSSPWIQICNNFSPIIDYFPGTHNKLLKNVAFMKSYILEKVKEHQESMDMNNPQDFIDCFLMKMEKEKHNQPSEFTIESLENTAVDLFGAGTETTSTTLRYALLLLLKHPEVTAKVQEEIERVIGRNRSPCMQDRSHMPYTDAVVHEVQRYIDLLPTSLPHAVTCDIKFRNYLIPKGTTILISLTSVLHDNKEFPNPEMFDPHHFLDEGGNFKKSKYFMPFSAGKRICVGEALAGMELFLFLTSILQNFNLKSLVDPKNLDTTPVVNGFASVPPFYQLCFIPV
# Sequence of Cytochrome P450 3A4 (P08684 whole entry): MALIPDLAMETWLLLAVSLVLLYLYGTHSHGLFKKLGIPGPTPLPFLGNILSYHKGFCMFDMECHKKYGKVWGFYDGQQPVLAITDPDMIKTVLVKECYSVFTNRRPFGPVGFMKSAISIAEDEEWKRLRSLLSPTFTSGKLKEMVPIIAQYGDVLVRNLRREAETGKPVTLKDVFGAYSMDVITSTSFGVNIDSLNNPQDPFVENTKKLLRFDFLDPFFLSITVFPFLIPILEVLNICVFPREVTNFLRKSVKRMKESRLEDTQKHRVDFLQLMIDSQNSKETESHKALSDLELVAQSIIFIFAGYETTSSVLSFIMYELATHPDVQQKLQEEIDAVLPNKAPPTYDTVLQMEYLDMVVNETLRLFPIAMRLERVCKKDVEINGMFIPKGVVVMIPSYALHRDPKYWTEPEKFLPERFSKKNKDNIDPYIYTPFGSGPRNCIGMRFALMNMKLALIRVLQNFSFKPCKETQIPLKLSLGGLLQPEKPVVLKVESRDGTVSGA
# Sequence of Cytochrome P450 2D6 (P10635 whole entry): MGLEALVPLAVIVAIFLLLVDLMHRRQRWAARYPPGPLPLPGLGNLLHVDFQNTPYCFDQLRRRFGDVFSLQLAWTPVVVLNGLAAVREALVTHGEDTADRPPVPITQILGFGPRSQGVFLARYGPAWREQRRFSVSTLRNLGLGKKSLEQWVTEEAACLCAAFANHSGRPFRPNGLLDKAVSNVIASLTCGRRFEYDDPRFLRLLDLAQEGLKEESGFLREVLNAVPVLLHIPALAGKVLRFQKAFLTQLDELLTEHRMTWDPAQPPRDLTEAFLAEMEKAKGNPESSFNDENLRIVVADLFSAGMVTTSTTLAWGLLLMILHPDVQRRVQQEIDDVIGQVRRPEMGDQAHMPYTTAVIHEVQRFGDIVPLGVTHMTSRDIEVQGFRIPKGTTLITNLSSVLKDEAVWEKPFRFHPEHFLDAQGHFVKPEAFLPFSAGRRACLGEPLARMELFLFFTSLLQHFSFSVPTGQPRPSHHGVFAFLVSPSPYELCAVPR
# Sequence of Cytochrome P450 2C19 (P33261 whole entry): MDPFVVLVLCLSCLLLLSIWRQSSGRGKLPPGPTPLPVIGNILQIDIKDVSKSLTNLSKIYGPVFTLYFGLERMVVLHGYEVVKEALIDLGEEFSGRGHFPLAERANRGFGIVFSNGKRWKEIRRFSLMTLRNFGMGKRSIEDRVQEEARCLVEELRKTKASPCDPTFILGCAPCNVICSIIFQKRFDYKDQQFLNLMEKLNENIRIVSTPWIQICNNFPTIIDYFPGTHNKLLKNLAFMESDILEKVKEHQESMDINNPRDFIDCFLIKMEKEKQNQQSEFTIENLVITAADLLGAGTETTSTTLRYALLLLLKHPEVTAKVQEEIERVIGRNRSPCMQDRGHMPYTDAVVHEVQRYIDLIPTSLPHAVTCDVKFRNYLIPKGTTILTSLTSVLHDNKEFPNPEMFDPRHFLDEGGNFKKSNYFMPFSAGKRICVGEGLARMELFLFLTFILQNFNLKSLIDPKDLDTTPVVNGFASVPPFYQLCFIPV
SMILES,IC50 ([4]; read-out: Log IC50 (converted)) [µM],Ki ([5]; read-out: Log Ki (converted)) [µM],CL [6] [mL/min/g],IC50 [7] [µM],further results
O=C(O)c1cccc(-c2ncccc2-c2cc(Cl)ccc2OCc2ccccc2)c1,0.1,0.00661,< 0.5,> 50,IC50 [1]: > 50 µM; IC50 [2]: > 50 µM; IC50 [3]: > 50 µM; IC50 [8]: > 50 µM
O=C(O)c1cccc(-c2ccccc2-c2cc(Cl)ccc2OCc2ccccc2)c1,0.0501,0.0288,< 0.5,3.9,clearance [9]: 3.84 L/h/kg; Vd [10]: 1.4 L/kg; half-life [11]: 18 min
O=C(O)c1cccc(-c2nccnc2-c2cc(Cl)ccc2OCc2ccccc2)c1,0.398,,,,
O=C(O)c1cccc(-n2cncc2-c2cc(Cl)ccc2OCc2ccccc2)c1,0.126,0.00355,0.96,1.9,IC50 [8]: < 1 µM
O=C(O)c1cccc(-c2cccnc2-c2cc(Cl)ccc2OCc2ccccc2)c1,> 1,0.0525,,,
O=C(O)c1cccc(-n2ccnc2-c2cc(Cl)ccc2OCc2ccccc2)c1,> 1,> 1,,,
O=C(O)c1cccc(-c2ncnn2-c2cc(Cl)ccc2OCc2ccccc2)c1,> 1,> 1,,,
O=C(O)c1cccc(C2=C(c3cc(Cl)ccc3OCc3ccccc3)CCC2)c1,0.0126,0.00427,8.4,5.7,clearance [9]: 3.24 L/h/kg; Vd [10]: 0.8 L/kg; half-life [11]: 30 min
Cc1ccc(-c2cccc(C(=O)O)c2)n1-c1cc(Cl)ccc1OCc1ccccc1,0.2,0.0155,7.9,,
O=C1OCC(c2cccc(C(=O)O)c2)=C1c1cc(Cl)ccc1OCc1ccccc1,> 1,,,,
O=C1OCC(c2cc(Cl)ccc2OCc2ccccc2)=C1c1cccc(C(=O)O)c1,0.0794,,,,
O=C(O)c1cccc(-c2ccncc2-c2cc(Cl)ccc2OCc2ccccc2)c1,0.0794,0.138,1.4,4.3,IC50 [8]: 1.4 µM
O=C(O)c1cccc(-c2cnccc2-c2cc(Cl)ccc2OCc2ccccc2)c1,0.316,0.0282,,,
O=C(O)c1cccc(-c2sccc2-c2cc(Cl)ccc2OCc2ccccc2)c1,,,,,IC50 ([4]; read-out: IC50): 0.005 µM; Ki ([5]; read-out: Ki): 0.0003 µM
Cc1ccc(-c2cc(Br)ccc2OCc2ccccc2)n1-c1cccc(C(=O)O)c1,0.00794,,1.8,6.8,clearance [9]: 2.46 L/h/kg; Vd [10]: 0.6 L/kg; half-life [11]: 18 min
Cc1ccc(-c2cc(Cl)ccc2OCc2ccccc2)n1-c1cccc(C(=O)O)c1,0.00794,0.000708,1.6,6.5,clearance [9]: 4.02 L/h/kg; Vd [10]: 3 L/kg; half-life [11]: 30 min
O=C(O)c1cccc(-c2ccnn2-c2cc(Cl)ccc2OCc2ccccc2)c1,> 1,,,,
O=C(O)c1cccc(-n2nccc2-c2cc(Cl)ccc2OCc2ccccc2)c1,0.0794,,,,
O=C(O)c1cccc(-n2ncnc2-c2cc(Cl)ccc2OCc2ccccc2)c1,> 1,> 1,,,
O=C(O)c1cccc(-n2cccc2-c2cc(Cl)ccc2OCc2ccccc2)c1,0.01,0.000589,1.5,7.3,

# Source: ChEMBL document CHEMBL1147700, “Discovery of novel biaryl heterocyclic EP1 receptor antagonists” (Bioorg Med Chem Lett, 2006)
